Measurements taken from ChEMBL document CHEMBL1129639, “Synthesis and cardiotonic activity of novel pyrimidine derivatives: crystallographic and quantum chemical studies” (J Med Chem, 1996).

Tests used:
Format in all cases: functional
Cavia porcellus [1] = species on record: Cavia porcellus; test: Effect on the contractile force of spontaneously beating atria from Reserpine-treated guinea pigs as percentage variation from the control at concentration of 3 x 10E-6 M
Outline: (§1)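 Atria from reserpine-treated guinea pigs (reserpine 2 mg/kg ip, 48 and 24 h before death; only tyramine-unresponsive preparations used). Bath solution at 29 °C, gassed 95% O2/5% CO2, pH 7.5, resting tension […]. After 90 min equilibration, compound added cumulatively, 5 min per concentration. Isometric developed-tension amplitude or beating rate given as % variation from untreated control. Mean ± SEM, 6-10 assays.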

Cavia porcellus [2] = species on record: Cavia porcellus; test: Effect on the contractile force of spontaneously beating atria from Reserpine-treated guinea pigs as percentage variation from the control at concentration of 10E-3 M; outline: as §1
Cavia porcellus [3] = species on record: Cavia porcellus; test: Effect on the frequency rate of spontaneously beating atria from Reserpine-treated guinea pigs as percentage variation from the control at concentration of 10E-4 M; outline: as §1
Cavia porcellus [4] = species on record: Cavia porcellus; test: Compound was evaluated for its effect on the frequency rate of spontaneously beating atria from Reserpine-treated guinea pigs as percentage variation from the control at concentration of 3 x 10E-6 M; outline: as §1
Cavia porcellus [5] = species on record: Cavia porcellus; test: Effect on the frequency rate of spontaneously beating atria from Reserpine-treated guinea pigs as percentage variation from the control at concentration of 10E-3 M; outline: as §1
Cavia porcellus [6] = species on record: Cavia porcellus; test: Effect on the frequency rate of spontaneously beating atria from Reserpine-treated guinea pigs as percentage variation from the control at concentration of 10E-5 M; outline: as §1
Cavia porcellus [7] = species on record: Cavia porcellus; test: Effect on the contractile force of spontaneously beating atria from Reserpine treated guinea pigs as percentage variation from the control at concentration of 10E-4 M; outline: as §1
Cavia porcellus [8] = species on record: Cavia porcellus; test: Effect on the contractile force of spontaneously beating atria from Reserpine-treated guinea pigs as percentage variation from the control at concentration of 3 x 10E-5 M; outline: as §1
Cavia porcellus [9] = species on record: Cavia porcellus; test: Effect on the contractile force of spontaneously beating atria from Reserpine-treated guinea pigs as percentage variation from the control at concentration of 3 x 10E-4 M; outline: as §1
Cavia porcellus [10] = species on record: Cavia porcellus; test: Effect on the frequency rate of spontaneously beating atria from Reserpine-treated guinea pigs as percentage variation from the control at concentration of 10E-6 M; outline: as §1
Cavia porcellus [11] = species on record: Cavia porcellus; test: Effect on the contractile force of spontaneously beating atria from Reserpine-treated guinea pigs as percentage variation from the control at concentration of 10E-6 M; outline: as §1
Cavia porcellus [12] = species on record: Cavia porcellus; test: Effect on the contractile force of spontaneously beating atria from Reserpine-treated guinea pigs as percentage variation from the control at concentration of 10E-5 M; outline: as §1
Cavia porcellus [13] = species on record: Cavia porcellus; test: Compound was evaluated for its effect on the frequency rate of spontaneously beating atria from Reserpine-treated guinea pigs as percentage variation from the control at concentration of 3 x 10E-4 M; outline: as §1
Cavia porcellus [14] = species on record: Cavia porcellus; test: Compound was evaluated for its effect on the frequency rate of spontaneously beating atria from Reserpine-treated guinea pigs as percentage variation from the control at concentration of 3 x 10E-5 M; outline: as §1

SMILES	Variation (Cavia porcellus [1]) [%]	Variation (Cavia porcellus [2]) [%]	Variation (Cavia porcellus [3]) [%]	Variation (Cavia porcellus [4]) [%]	Variation (Cavia porcellus [5]) [%]	Variation (Cavia porcellus [6]) [%]	Variation (Cavia porcellus [7]) [%]	Variation (Cavia porcellus [8]) [%]	Variation (Cavia porcellus [9]) [%]	Variation (Cavia porcellus [10]) [%]	Variation (Cavia porcellus [11]) [%]	Variation (Cavia porcellus [12]) [%]	Variation (Cavia porcellus [13]) [%]	Variation (Cavia porcellus [14]) [%]
Cc1nc(N(C)C)ncc1C(=O)O	3.77	21.96	3.22	6.45	-3.12	9.67	10.82	8.62	15.77	0	0	5.18	6.45	3.22
COCc1ccnc(N(C)C)n1	0	-20.93	-4	0	-9.33	-1.33	-9.03	-8.02	-11.89	0	0	0	4	-4
CN(C)c1nccc(Cc2ccccc2)n1	10.71	-57.09	-3.03	0	-12.12	3.03	-32.51	3.17	-46.99	0	6.43	9.18	-9.09	3.03
CN(C)c1ncc(C(=O)O)c(-c2ccccc2)n1	10.63	18.2	-3.12	0	-6.25	0	12.75	12.11	14.22	0	6.62	11.47	-3.12	0
CCOC(=O)c1cnc(N(C)C)nc1C(C)C	3.19		-2.94	-2.94		-3.51	-57.53	-34.22	-100	-3.85	0	1.06	-100	-0.91
CCOC(=O)c1cnc(N(C)C)nc1C(F)(F)F	11.26	-60.44	-6.66	0	-19.35	-3.23	-30.35	-3.61	-47.85	0	7.15	10.67	-6.66	-3.61
CN(C)c1nccc(C(F)(F)F)n1	2.47	-100	-22.58	0	-100	-3.23	-67.95	-30.94	-83.03	0	0	-12.62	-32.26	-3.68
Cc1ccnc(N(C)C)n1	2.27	-36.67	0	0	-17.34	0	19.04	16.76	22.47	0	0	8.9	-6.25	0
CN(C)c1nccc(C(C)(C)C)n1	1.13	-35.14	-16.66	0	-40	-6.66	-37.31	-24.35	-34.94	0	0	-5.56	-30.01	-13.33
CCCc1ccnc(N(C)C)n1	7.18	-91.86	-52.63	-5.29	-52.63	-26.31	-64.06	-10.63	-73.58	0	0	3.15	-52.63	-31.58
CN(C)c1nccc(-c2ccccc2)n1	4.67	-100	0	0	-100	0	-12.16	5.57	-23.76	0	0	7.52	-13.33	0
CCCc1nc(N(C)C)ncc1C(=O)OCC	-5.29						0	-100		0	0	-57.89		
CCOC(=O)c1cnc(N(C)C)nc1C(C)(C)C	2.08		-100	0		4.76	-100	-50.08		0	0	-12.52		-7.64
CCOC(=O)c1cnc(N(C)C)nc1CC	0		-100	-6.25		-9.37	-100	-67.44			0	-39.54		-14.76
